Laboratory results as given in ChEMBL document CHEMBL5360615, “Pharmacological and Physicochemical Properties Optimization for Dual-Target Dopamine D3 (D3R) and μ-Opioid (MOR) Receptor Ligands as Potentially Safer Analgesics” (J Med Chem, 2023).
Calls of active or inactive are those of the source. The calls are words filed in the database; no cut-off is given here.

How the values were obtained:
Mu-type opioid receptor [1] = biological target: Mu-type opioid receptor (Homo sapiens, UniProt P35372); experiment: Displacement of [3H]-DAMGO from human MOR receptor expressed in HEK293T cell membrane assessed as inhibition constant incubated for 60 mins by MicroBeta scintillation counting method; format: cell membranes
Procedure, shortened: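 HEK293 cells stably expressing human MOR, grown in DMEM with 10% FBS and hygromycin B; membranes prepared from confluent cells. Binding buffer 50 mM Tris, 5 mM MgCl2, pH 7.4. Nonspecific binding with 10 μM naloxone. 60 min at RT, then GF/C filtration.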

D(3) dopamine receptor [2] = biological target: T1, D(3) dopamine receptor (Homo sapiens, UniProt P35462); experiment: Displacement of [3H]N-methylspiperone from human D3R receptor expressed in HEK293T cell membrane assessed as inhibition constant incubated for 60 mins by MicroBeta scintillation counting method; format: cell membranes
D(2) dopamine receptor = D(2) dopamine receptor (Homo sapiens, UniProt P14416); experiment: Displacement of [3H]N-methylspiperone from human D2L receptor expressed in HEK293T cell membrane assessed as inhibition constant incubated for 60 mins by MicroBeta scintillation counting method; format: cell membranes
Mu-type opioid receptor [3] = biological target: T2, Mu-type opioid receptor (Mus musculus, UniProt P42866); experiment: (§1) Partial agonist activity at Rluc8 fused mouse MOR transfected in HEK293T cells assessed as Nb33 recruitment using coelenterazine as substrate incubated for 40 mins by BRET assay; format: functional, cell-based
Procedure, shortened: (§2)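 HEK293T cells transiently transfected with BRET sensors (DNA:PEI 1:6), plated into poly-D-lysine plates and assayed 48 h post-transfection. Cells washed and held in D-PBS 30 min at 37 °C. Coelenterazine h 5 μM final; ligands 10 μM to 0.01 nM. At least three independent experiments in duplicate.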

Mu-type opioid receptor [4] = biological target: T2, Mu-type opioid receptor; experiment: (§3) Partial agonist activity at SNAP-tagged mouse MOR transfected in HEK293T cells coexpressing wild type Galpha-i2, venus-tagged Gbeta-1 (156 to 239 residues), venus-tagged Ggamma2 (1 to 155 residues) and Rluc8 fused masGRK3ct assessed as Galpha-i2 activation using coelenterazine as substrate incubated for 40 mins by BRET based GPA assay; format: functional, cell-based; procedure, shortened: as §2
[5] = biological target: Mu-type opioid receptor (Mus musculus) (UniProt P42866); experiment: as §3, with “activation at 10 uM” for “activation”, “assay relative to control” for “assay”; format: functional, cell-based; procedure, shortened: as §2
D(3) dopamine receptor [6] = biological target: T1, D(3) dopamine receptor; experiment: as §3, with “human D3R receptor” for “mouse MOR”, “Galpha-oA,” for “Galpha-i2,”, “Galpha-oA” for “Galpha-i2”; format: functional, cell-based
[7] = biological target: Mu-type opioid receptor (Mus musculus) (UniProt P42866); experiment: as §1; format: functional, cell-based; procedure, shortened: as §2
[8] = biological target: Mu-type opioid receptor (Mus musculus) (UniProt P42866); experiment: Partial agonist activity at Rluc8 fused mouse MOR transfected in HEK293T cells coexpressing wild type GRK2 assessed as arrestin-3 recruitment at 10 uM using coelenterazine as substrate incubated for 40 mins by BRET assay relative to control; format: functional, cell-based
Procedure, shortened: (§4)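 HEK293T cells transiently transfected with BRET sensors (DNA:PEI 1:6), plated into poly-D-lysine plates and assayed 48 h post-transfection. Cells washed and held in D-PBS 30 min at 37 °C. Coelenterazine h 5 μM final; ligands 10 μM to 0.01 nM. […] At least three independent experiments in duplicate.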

[9] = biological target: Mu-type opioid receptor (Mus musculus) (UniProt P42866); experiment: Partial agonist activity at Rluc8 fused mouse MOR transfected in HEK293T cells coexpressing wild type GRK2 assessed as arrestin-3 recruitment using coelenterazine as substrate incubated for 40 mins by BRET assay; format: functional, cell-based; procedure, shortened: as §2
D(3) dopamine receptor [10] = biological target: T1, D(3) dopamine receptor; experiment: as §3, with “Antagonist” for “Partial agonist”, “human D3R receptor” for “mouse MOR”, “Galpha-oA,” for “Galpha-i2,”, “Galpha-oA” for “Galpha-i2”, “mins in presence of quinpirole” for “mins”; format: functional, cell-based
[11] = biological target: Mu-type opioid receptor (Mus musculus) (UniProt P42866); experiment: Partial agonist activity at Rluc8 fused mouse MOR transfected in HEK293T cells assessed as Nb33 recruitment at 10 uM using coelenterazine as substrate incubated for 40 mins by BRET assay relative to control; format: functional, cell-based; procedure, shortened: as §2
[12] = biological target: Mu-type opioid receptor (Mus musculus) (UniProt P42866); experiment: Agonist activity at Rluc8 fused mouse MOR transfected in HEK293T cells coexpressing wild type GRK2 assessed as arrestin-3 recruitment at 10 uM using coelenterazine as substrate incubated for 40 mins by BRET assay relative to control; format: functional, cell-based; conditions: filed as agonist; procedure, shortened: as §4
[13] = biological target: Mu-type opioid receptor (Mus musculus) (UniProt P42866); experiment: Agonist activity at Rluc8 fused mouse MOR transfected in HEK293T cells assessed as Nb33 recruitment at 10 uM using coelenterazine as substrate incubated for 40 mins by BRET assay relative to control; format: functional, cell-based; procedure, shortened: as §4
[14] = biological target: Mu-type opioid receptor (Mus musculus) (UniProt P42866); experiment: as §3, with “Agonist” for “Partial agonist”, “activation at 10 uM” for “activation”, “assay relative to control” for “assay”; format: functional, cell-based; conditions: filed as agonist; procedure, shortened: as §4
Mu-type opioid receptor [15] = biological target: T2, Mu-type opioid receptor; experiment: Agonist activity at Rluc8 fused mouse MOR transfected in HEK293T cells coexpressing wild type GRK2 assessed as arrestin-3 recruitment using coelenterazine as substrate incubated for 40 mins by BRET assay; format: functional, cell-based; procedure, shortened: as §2
Mu-type opioid receptor [16] = biological target: T2, Mu-type opioid receptor; experiment: as §3, with “Agonist” for “Partial agonist”; format: functional, cell-based; procedure, shortened: as §2
Mu-type opioid receptor [17] = biological target: T2, Mu-type opioid receptor; experiment: Agonist activity at Rluc8 fused mouse MOR transfected in HEK293T cells assessed as Nb33 recruitment using coelenterazine as substrate incubated for 40 mins by BRET assay; format: functional, cell-based; procedure, shortened: as §2

D(2) dopamine receptor, sequence (P14416 whole entry, the tested form may be a part): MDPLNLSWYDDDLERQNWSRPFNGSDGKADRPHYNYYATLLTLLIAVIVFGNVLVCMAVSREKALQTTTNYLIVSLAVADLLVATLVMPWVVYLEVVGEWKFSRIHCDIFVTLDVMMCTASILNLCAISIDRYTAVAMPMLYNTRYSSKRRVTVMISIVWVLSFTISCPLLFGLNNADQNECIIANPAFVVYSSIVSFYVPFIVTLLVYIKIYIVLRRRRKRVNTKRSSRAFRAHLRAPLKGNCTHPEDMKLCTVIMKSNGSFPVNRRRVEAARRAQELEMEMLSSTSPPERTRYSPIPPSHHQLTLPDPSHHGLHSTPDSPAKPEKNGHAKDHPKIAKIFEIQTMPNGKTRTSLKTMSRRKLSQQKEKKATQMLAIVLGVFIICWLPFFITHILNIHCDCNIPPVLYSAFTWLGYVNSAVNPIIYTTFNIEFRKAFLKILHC
T1 sequence (P35462 whole entry): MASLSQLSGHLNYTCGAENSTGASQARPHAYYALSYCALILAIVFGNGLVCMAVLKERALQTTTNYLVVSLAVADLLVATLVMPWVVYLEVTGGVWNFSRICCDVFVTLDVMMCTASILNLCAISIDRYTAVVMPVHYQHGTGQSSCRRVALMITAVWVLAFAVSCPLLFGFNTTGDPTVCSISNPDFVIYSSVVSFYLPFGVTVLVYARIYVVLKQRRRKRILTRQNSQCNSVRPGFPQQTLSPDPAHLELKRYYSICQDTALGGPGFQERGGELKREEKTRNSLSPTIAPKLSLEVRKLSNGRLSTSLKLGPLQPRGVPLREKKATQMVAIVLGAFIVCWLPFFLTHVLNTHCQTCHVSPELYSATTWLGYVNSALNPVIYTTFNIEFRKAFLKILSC
Mu-type opioid receptor (Mus musculus), sequence (P42866 whole entry, the tested form may be a part): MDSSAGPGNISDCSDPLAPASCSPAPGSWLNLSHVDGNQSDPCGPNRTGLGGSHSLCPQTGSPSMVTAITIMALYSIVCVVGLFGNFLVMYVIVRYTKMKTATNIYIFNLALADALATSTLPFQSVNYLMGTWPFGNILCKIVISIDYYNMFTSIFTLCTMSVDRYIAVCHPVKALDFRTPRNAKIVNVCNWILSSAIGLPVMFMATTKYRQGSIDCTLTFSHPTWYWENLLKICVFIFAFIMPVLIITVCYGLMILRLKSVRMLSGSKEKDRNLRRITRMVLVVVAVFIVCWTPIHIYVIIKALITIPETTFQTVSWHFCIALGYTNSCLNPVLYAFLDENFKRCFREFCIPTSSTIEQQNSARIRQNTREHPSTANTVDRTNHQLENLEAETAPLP
T2 sequence (P42866 whole entry, the tested form may be a part): as above
Mu-type opioid receptor (Homo sapiens, UniProt P35372), sequence (P35372 whole entry): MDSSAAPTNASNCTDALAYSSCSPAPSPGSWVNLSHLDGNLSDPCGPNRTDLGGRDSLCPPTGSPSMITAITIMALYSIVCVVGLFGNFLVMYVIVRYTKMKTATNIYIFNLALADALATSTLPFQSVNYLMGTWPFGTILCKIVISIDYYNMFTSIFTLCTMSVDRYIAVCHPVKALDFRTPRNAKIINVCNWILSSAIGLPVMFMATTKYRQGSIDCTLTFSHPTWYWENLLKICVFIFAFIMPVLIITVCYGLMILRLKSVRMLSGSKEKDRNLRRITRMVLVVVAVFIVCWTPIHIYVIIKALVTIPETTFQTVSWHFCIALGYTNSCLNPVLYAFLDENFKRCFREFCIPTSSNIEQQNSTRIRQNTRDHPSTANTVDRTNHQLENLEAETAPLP

## FC(F)(F)c1cccc(N2CCN(CCCOC3(c4ccccn4)CCOCC3)CC2)n1
Mu-type opioid receptor [1]
  Ki: 2070 nM

## FC(F)(F)c1cccc(N2CCN(CCCOC3(c4ccccn4)CCOC4(CCCC4)C3)CC2)n1 (configuration not stated)
D(3) dopamine receptor [2]
  Ki: 286 nM
D(2) dopamine receptor
  Ki: 1310 nM
Mu-type opioid receptor [1]
  Ki: 1640 nM

## CN(C)C(=O)C(CCN[C@@H]1C[C@H]1c1ccc(Cl)cc1)(c1ccccc1)c1ccccc1 (relative stereo)
Mu-type opioid receptor [1]
  Ki: 12.3 nM

## CCC1(CC)CC(OCCCN2CCN(c3cccc(Cl)c3Cl)CC2)(c2ccccn2)CCO1 (configuration not stated)
D(3) dopamine receptor [2]
  Ki: 21.7 nM
D(2) dopamine receptor
  Ki: 122 nM
Mu-type opioid receptor [1]
  Ki: 2270 nM

## CN(C)C(=O)C(CCN1C[C@H](F)C[C@H]1C(=O)NCCCCN1CCN(c2cccc(Cl)c2Cl)CC1)(c1ccccc1)c1ccccc1
Mu-type opioid receptor [1]
  Ki: 787 nM

## CCc1cc(Cl)c(OC)c(N2CCN(CCCCc3cn(CCC(C(=O)N(C)C)(c4ccccc4)c4ccccc4)nn3)CC2)c1
Mu-type opioid receptor [1]
  Ki: 2120 nM

## CN(C)C(=O)C(CCN(CCO)[C@@H]1C[C@H]1c1ccc(Cl)cc1)(c1ccccc1)c1ccccc1 (relative stereo)
D(2) dopamine receptor
  Ki: 7330 nM
Mu-type opioid receptor [1]
  Ki: 26.9 nM

## CCCN(CCC(C(=O)N(C)C)(c1ccccc1)c1ccccc1)[C@@H]1C[C@H]1c1ccc(Cl)cc1 (relative stereo)
Mu-type opioid receptor [1]
  Ki: 31.2 nM

## FC(F)(F)c1cccc(N2CCN(CCC3(c4ccccn4)CCOCC3)CC2)n1
Mu-type opioid receptor [1]
  Ki: 1670 nM

## CN(C)C(=O)C(CCN1C[C@H](F)C[C@H]1C(=O)NCCCCN1CCN(c2cccc(C(F)(F)F)n2)CC1)(c1ccccc1)c1ccccc1
Mu-type opioid receptor [3]
  EC50: 5750 nM
Mu-type opioid receptor [4]
  EC50: 1160 nM
Mu-type opioid receptor [1]
  Ki: 192 nM

## COc1ccccc1[C@@H]1C[C@H]1NCCC(C(=O)N(C)C)(c1ccccc1)c1ccccc1 (relative stereo)
Mu-type opioid receptor [1]
  Ki: 55.2 nM

## CCc1cc(Cl)c(OC)c(N2CCN(C[C@@H]3C[C@@H](O)CN3CCC(C(=O)N(C)C)(c3ccccc3)c3ccccc3)CC2)c1
[5]; filed as partial agonist
  Emax: 86.1%
D(3) dopamine receptor [2]
  Ki: 111 nM
D(3) dopamine receptor [6]
  EC50: 25.4 nM
[7]
  Activity: inactive
[8]
  Activity: inactive
[9]
  Activity: inactive
D(2) dopamine receptor
  Ki: 870 nM
Mu-type opioid receptor [4]
  EC50: 3310 nM
D(3) dopamine receptor [10]
  IC50: 2950 nM
D(3) dopamine receptor [10]; hek293t
  EC50: 2960 nM
Mu-type opioid receptor [1]
  Ki: 377 nM
[11]
  Emax: inactive

## Fc1cncc(CNCC[C@@]2(c3ccccn3)CCOC3(CCCC3)C2)c1
D(3) dopamine receptor [2]
  Ki: 85100 nM
D(2) dopamine receptor
  Ki: > 100000 nM
Mu-type opioid receptor [1]
  Ki: 54.7 nM

## COc1ccsc1CNCC[C@@]1(c2ccccn2)CCOC2(CCCC2)C1 [OLICERIDINE]
[5]
  Emax: 93.2%
D(3) dopamine receptor [2]
  Ki: 6860 nM
[8]
  Emax: 49.1%
D(2) dopamine receptor
  Ki: 83200 nM
[11]
  Emax: 31.4%

## CCC1(CC)CC(OCCCNCc2cccc(C(F)(F)F)n2)(c2ccccn2)CCO1 (configuration not stated)
D(3) dopamine receptor [2]
  Ki: 2700 nM
Mu-type opioid receptor [1]
  Ki: 2520 nM

## Clc1ccc([C@@H]2C[C@H]2NCCC2(c3ccccn3)CCOC3(CCCC3)C2)cc1 (relative stereo)
[12]
  Emax: 51.3%
D(3) dopamine receptor [2]
  Ki: 361 nM
[13]
  Emax: 24.9%
[14]
  Emax: 97.6%
D(2) dopamine receptor
  Ki: 5520 nM
Mu-type opioid receptor [15]
  EC50: 261 nM
Mu-type opioid receptor [16]; read-out: EC50
  EC50: 73.4 nM
Mu-type opioid receptor [16]; read-out: pEC50 (converted)
  EC50: 72.4 nM
D(3) dopamine receptor [10]
  EC50: 271 nM
  IC50: 269 nM
Mu-type opioid receptor [1]
  Ki: 85.2 nM
Mu-type opioid receptor [17]
  EC50: 406 nM

## Clc1cccc(N2CCN(CCC3(c4ccccn4)CCOCC3)CC2)c1Cl
Mu-type opioid receptor [15]
  EC50: 6480 nM
Mu-type opioid receptor [16]; read-out: EC50
  EC50: 848 nM
Mu-type opioid receptor [1]
  Ki: 691 nM
Mu-type opioid receptor [17]
  EC50: 1590 nM

## Clc1ccc([C@@H]2C[C@H]2NCCC2(c3ccccn3)CCOCC2)cc1 (relative stereo)
Mu-type opioid receptor [1]
  Ki: 1580 nM
